In ChEMBL document CHEMBL2040781, “Design, synthesis, and biological evaluation of chromone-based p38 MAP kinase inhibitors” (J Med Chem, 2011):
Calls of active or inactive are those of the source. The rule behind the calls is not given here.

Tests used:
Assay type in all cases: cell-based
[1] = target: Dual specificity mitogen-activated protein kinase kinase 3 (Homo sapiens) (UniProt P46734); test: Inhibition of anisomycin-induced MKK3 phosphorylation in human MCF7 cells at 1 to 10 uM after 30 mins by SDS PAGE analysis
Chain of Dual specificity mitogen-activated protein kinase kinase 3 (Homo sapiens) (P46734 whole entry): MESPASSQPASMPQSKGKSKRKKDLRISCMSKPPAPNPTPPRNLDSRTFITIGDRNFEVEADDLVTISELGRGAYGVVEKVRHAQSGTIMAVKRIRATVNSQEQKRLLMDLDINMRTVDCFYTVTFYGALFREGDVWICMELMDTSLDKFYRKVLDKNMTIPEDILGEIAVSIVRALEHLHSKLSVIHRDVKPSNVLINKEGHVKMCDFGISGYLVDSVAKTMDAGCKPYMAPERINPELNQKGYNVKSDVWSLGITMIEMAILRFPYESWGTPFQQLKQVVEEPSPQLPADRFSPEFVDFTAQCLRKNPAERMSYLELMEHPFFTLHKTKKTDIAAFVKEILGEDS

[2] = target: T1, Mitogen-activated protein kinase 14 (Homo sapiens, UniProt Q16539); test: Inhibition of anisomycin-induced p38alpha MAPK signalling in human MCF7 cells assessed as inhibition of ATF2 activation at 10 uM after 30 mins by SDS PAGE analysis
T1 sequence (Q16539 whole entry): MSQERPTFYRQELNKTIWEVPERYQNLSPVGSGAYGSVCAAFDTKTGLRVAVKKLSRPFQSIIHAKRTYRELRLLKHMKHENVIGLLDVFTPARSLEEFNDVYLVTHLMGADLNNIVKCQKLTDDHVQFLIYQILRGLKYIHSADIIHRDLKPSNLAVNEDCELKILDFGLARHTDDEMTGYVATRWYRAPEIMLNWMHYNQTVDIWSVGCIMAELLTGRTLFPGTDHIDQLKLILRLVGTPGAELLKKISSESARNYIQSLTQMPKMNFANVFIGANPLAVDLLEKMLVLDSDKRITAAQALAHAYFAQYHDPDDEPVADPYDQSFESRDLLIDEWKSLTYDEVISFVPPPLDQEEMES
Outline: (§1)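 MCF-7 cells were preincubated with the compound at the indicated doses for 30 min, then stimulated with 10 μg/mL anisomycin for another 30 min. Total cell lysates were resolved by SDS-PAGE and immunoblotted with antibodies against phosphorylated ATF2, p38 and HSP27, with tubulin as the loading control.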

[3] = target: T1, Mitogen-activated protein kinase 14; test: Inhibition of p38alpha phosphorylation in human MCF7 cells at 0.5 to 10 uM after 30 mins by SDS PAGE analysis
Outline: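 MCF-7 cells were preincubated with compound for 30 min, then stimulated with 10 μg/mL anisomycin for another 30 min. Total cell lysates were resolved by SDS-PAGE and immunoblotted for phosphorylated ATF2, p38 and HSP27, with tubulin as the loading control.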

[4] = target: T1, Mitogen-activated protein kinase 14; test: Inhibition of anisomycin-induced p38alpha MAPK signalling in human MCF7 cells assessed as inhibition of HSP27 activation at 0.5 uM after 30 mins by SDS PAGE analysis; outline: as §1
[5] = target: Dual specificity mitogen-activated protein kinase kinase 6 (Homo sapiens) (UniProt P52564); test: Inhibition of anisomycin-induced MKK6 phosphorylation in human MCF7 cells at 1 to 10 uM after 30 mins by SDS PAGE analysis
Chain of Dual specificity mitogen-activated protein kinase kinase 6 (Homo sapiens) (P52564 whole entry): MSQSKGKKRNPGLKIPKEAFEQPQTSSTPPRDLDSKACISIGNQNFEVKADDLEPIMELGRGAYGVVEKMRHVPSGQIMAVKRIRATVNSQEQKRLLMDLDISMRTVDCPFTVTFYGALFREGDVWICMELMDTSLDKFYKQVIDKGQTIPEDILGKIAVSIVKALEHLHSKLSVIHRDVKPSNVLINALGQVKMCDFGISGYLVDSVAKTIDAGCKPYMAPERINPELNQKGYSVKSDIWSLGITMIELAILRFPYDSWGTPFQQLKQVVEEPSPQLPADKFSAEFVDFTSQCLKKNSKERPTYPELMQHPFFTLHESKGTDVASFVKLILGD

[6] = target: T1, Mitogen-activated protein kinase 14; test: Inhibition of anisomycin-induced p38alpha MAPK signalling in human MCF7 cells assessed as inhibition of HSP27 activation at 10 uM after 30 mins by SDS PAGE analysis; outline: as §1

**Q.** With `O=c1c(-c2ccc(F)cc2)c(-c2ccnc(NC3CCCCC3)c2)oc2ccccc12` as the compound, how does the inhibition [1] read?
**A.** inactive

**Q.** And the Imax [2]?
**A.** Active

**Q.** What about the inhibition [3] of the same compound?
**A.** Active

**Q.** And the inhibition [4]?
**A.** Active

**Q.** And the inhibition [5]?
**A.** inactive

**Q.** And the Imax [6]?
**A.** Active
